Experimental data gathered from unrelated publications.
Organism: Trypanosoma cruzi
Read-out: parasite growth
Notes: intracellular, amastigote

| SMILES | assay | system | conditions | measurement | value |
| --- | --- | --- | --- | --- | --- |
| O=C(N[C@@H](Cc1ccccc1)C(=O)c1cn(COCc2ccccc2)nn1)[C@H](Cc1ccccc1)NC(=O)N1CCOCC1 | – | TULAHUEN | – | IC50 | 32.2 µM |
| c1ccc(C2CCN(c3nc(-c4ccco4)nc4ccccc34)C2)nc1 (stereo not shown) | imaging | U2OS | – | IC50 | 50 µM |
| Cc1ccc2nc(-c3ccc(F)c(F)c3)c(CN3CCC(Cc4ccccc4)CC3)n2c1 | – | TULAHUEN | 6 days | EC90 | 4.7 µM |
| COc1ccc(Nc2nc(-c3ccncc3)nc3ccccc23)cc1 | imaging | U2OS | – | IC50 | 24.5 µM |
| O=C(N[C@H](Cc1c[nH]c2ccccc12)C(=O)Nc1ccncc1)c1ccc(-c2cc(F)ccc2F)cc1F | imaging | C2C12 | 72 h | EC50 | 0.0013 µM |
| COc1ccc(Nc2nc(-c3ccco3)nc3ccccc23)cc1 | imaging | U2OS | – | IC50 | 11.4 µM |
| COC(=O)c1ccc(NCc2cncn2Cc2ccccc2[N+](=O)[O-])cc1-c1ccccc1 | – | mouse Fibroblast | – | EC50 | 0.1 to 1 µM |
| O=C(Cn1ccnc1[N+](=O)[O-])NCc1ccccc1 | – | TULAHUEN | 6 days | EC90 | 1.64 µM |
| COC(=O)c1ccc(NCc2cncn2Cc2ccccc2Cl)cc1-c1ccccc1 | – | mouse Fibroblast | – | EC50 | 0.1 to 1 µM |
| O=C(N[C@@H](Cc1ccccc1)C(=O)c1nccs1)[C@H](Cc1ccccc1)NC(=O)N1CCOCC1 | – | TULAHUEN | – | IC50 | 31.7 µM |
